SIAE inh: human SIAE inhibition, primary screen; Q9HAT2; SIAE FP-Rh probe binding, fluorescence polarization; inhibition, % at 9.66 µM; hit rate 0.69% among 370,000;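 active means inhibition above a cutoff: mean of compounds within the control limits plus 3 SD of those, cut at about 17% in these data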;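 further: 0% = plate median of compound wells and 100% = probe without SIAE protein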
Target sequence (Q9HAT2 whole entry, looked up): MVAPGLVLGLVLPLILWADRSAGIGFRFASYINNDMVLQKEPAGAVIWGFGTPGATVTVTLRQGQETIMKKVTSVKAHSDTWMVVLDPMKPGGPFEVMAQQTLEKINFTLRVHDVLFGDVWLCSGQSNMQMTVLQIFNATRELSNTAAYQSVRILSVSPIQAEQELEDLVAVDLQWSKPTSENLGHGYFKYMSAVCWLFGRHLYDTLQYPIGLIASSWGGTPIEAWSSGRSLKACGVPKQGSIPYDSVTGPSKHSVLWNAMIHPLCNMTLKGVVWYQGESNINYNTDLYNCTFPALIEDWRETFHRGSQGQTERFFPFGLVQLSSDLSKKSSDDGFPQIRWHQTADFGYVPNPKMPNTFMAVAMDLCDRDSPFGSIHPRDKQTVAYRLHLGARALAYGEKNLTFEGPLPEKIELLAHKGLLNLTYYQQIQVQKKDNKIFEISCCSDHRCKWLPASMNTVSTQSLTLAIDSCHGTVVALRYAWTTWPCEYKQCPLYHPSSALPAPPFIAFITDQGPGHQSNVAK
HTRA1 inh: HTRA1 (human) protease inhibition; hit rate 0.5% among 340,000; inhibition, % at 5.96 µM; AID 504803; recombinant HTRA1, FP-rhodamine activity-based probe, fluorescence polarization; Q92743; in the data active means inhibition above about 36%;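 further: 0% = enzyme with DMSO and 100% = wells lacking enzyme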
ABHD4 inh: inhibitors of mouse ABHD4 | purified mABHD4, FP-Rh probe fluorescence polarization | inhibition, % at 8.92 µM | hit rate 0.54% among 370,000 | AID 720543;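 active means inhibition exceeding the mean over every tested compound plus 3 SD, cut at about 30% in these data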;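 further: 0% = plate median of compound wells and 100% = S159A mutant with DMSO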
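Assay system: wild-type mouse ABHD4 protein; compound: single nominal dose of 8.92 µM, 0.89% DMSO final; schedule: 45 min + 60 min at 25 °C; measured by: FP readout, ex 525 nm / em 598 nm; evaluation: % inhibition of FP-Rh probe binding versus controls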
PRMT1 FP inh: blocks human protein arginine methyltransferase 1. AID 652257. recombinant PRMT1, activity-based probe fluorescence polarization. inhibition, % at 2.79 µM. hit rate 1.3% among 370,000;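 active means inhibition above about 21% made by adding two undisclosed values, limit read from the data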
TCR-CD3 inh: inhibitors of human TCR-CD3 interaction | TAMRA-labeled TCR probe fluorescence, biochemical | inhibition, % at 9.4 µM | hit rate 0.37% among 360,000 | AID 651800;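 further: recombinant mutant TCR 2C K166C tagged with TAMRA read by polarization; 0% = receptor in buffer alone and 100% = receptor with positive control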
HTRA1 inh conf: confirmation of human HTRA1 inhibitors; inhibition, % at 5.96 µM; shares compounds with HTRA1 inh; hit rate 66% among 1,600; recombinant HTRA1, FP-rhodamine activity-based probe, fluorescence polarization;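 active means mean inhibition over three repeats above a set limit taken from the earlier primary screen, cut at about 37% in these data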;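 further: 0% = HTRA1 with DMSO and 100% = wells lacking HTRA1; inhibitors block probe binding so polarization drops and inhibition rises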
BSA TAMRA ctr: counter-screen for TCR-CD3 interaction inhibitors: BSA probe; shares compounds with TCR-CD3 inh; TAMRA-labeled BSA probe fluorescence counterscreen; inhibition, % at 9.4 µM; hit rate 10% among 1,200; in the data active means inhibition above about 23%;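 further: 0% = buffer low control and 100% = reference high control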
TCR-CD3 conf: confirmation of human TCR-CD3 interaction inhibitors | inhibition, % at 9.4 µM | hit rate 48% among 1,200 | shares compounds with TCR-CD3 inh | TAMRA-labeled TCR probe fluorescence binding assay
PRMT1 inh conf: PRMT1 (human) inhibition, FP confirmation; inhibition, % at 2.79 µM; recombinant His-PRMT1, activity-based probe fluorescence polarization; hit rate 42% among 3,300; shares compounds with PRMT1 FP inh;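 active means mean inhibition across replicates above the hit cutoff derived for the earlier primary screen, cut at about 22% in these data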
mABHD4 conf: confirmation of mouse ABHD4 inhibitors. purified mABHD4, FP-Rh probe fluorescence polarization. shares compounds with ABHD4 inh. hit rate 55% among 1,800. inhibition, % at 8.92 µM;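 active means mean inhibition across replicates above the hit cutoff set in the primary screen, cut at about 30% in these data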;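 further: 0% = wild-type ABHD4 with DMSO and 100% = catalytically dead S159A mutant with DMSO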
SIAE confirm: confirmation of human SIAE inhibitors; inhibition, % at 9.66 µM; shares compounds with SIAE inh; AID 1117263; SIAE FP-Rh activity-based probe, fluorescence polarization; hit rate 13% among 2,300;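 active means mean inhibition of the replicates above the hit cutoff set in the primary screen, cut at about 17% in these data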;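 further: 0% = SIAE with DMSO and probe and 100% = probe without SIAE; inhibitors lower polarization as more probe stays unbound to SIAE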
Starred values were filed as active, the others as inactive; · = no result shown; + = active, no number. Only some compounds are listed: those with a hit (about 2.7% of all), similar ones and a draw of the others. Unless noted, no stated cut-off is given here; in the data, active means inhibition above about 19%; inactive means the rest.

SMILES	SIAE inh	HTRA1 inh	ABHD4 inh	PRMT1 FP inh	TCR-CD3 inh	HTRA1 inh conf	BSA TAMRA ctr	TCR-CD3 conf	others
CN1C(=O)C(=Cc2ccccc2OCc2ccc(Cl)cc2)C(=O)N(C)C1=O	3	-26	5	4	0	·	·	·
CC1([N+](=O)[O-])COP(=O)(NC2CCCC2)OC1 (stereo not given)	-1	12	-16	-5	-7	·	·	·
O=c1[nH]c(=O)n(C2CCCCC2)c(O)c1C1NCCc2ccccc21 (stereo not given)	-3	0	4	28*	-4	·	·	·	PRMT1 inh conf=2
O=C(N/N=C/c1c(O)n(-c2ccccc2)c(=S)[nH]c1=O)c1ccccc1	-11	·	3	-2	27*	·	-11	7
O[C@H]1C2CCC1C(N1CCCCC1)CC2 (stereo not given in full)	2	3	-2	2	-9	·	·	·
COc1cc2c(cc1O)CC1c3c(cc(O)c(OC)c3-2)CCN1C (stereo not given)	11	8	24	0	22*	·	-1	7
CNc1ccc2nc3ccccc3[n+](C)c2c1	108*	115*	119*	21*	+	101*	+	184*	mABHD4 conf=101*;SIAE confirm=113*
O=c1[nH]c2ccccc2n1C1CCN(CCCC(c2ccc(F)cc2)c2ccc(F)cc2)CC1	6	-15	21	-3	4	·	·	·
CCN(CC)c1ccc(N=Cc2c(O)n(-c3cc(OC)ccc3OC)c(=O)[nH]c2=O)cc1	25*	46*	65*	16	9	14	·	·	mABHD4 conf=4;SIAE confirm=5
Fc1ccc2nc(-c3ccc(CN4CCC(n5nnc6ccccc65)CC4)cc3)c(-c3ccccc3)nc2c1	-9	·	-13	-5	-12	·	·	·
Oc1ccc(C[C@H]2NCCc3cc(O)c(O)cc32)cc1O	16	28	15	19	113*	·	-5	19*
O=c1c2ccccc2nc(-c2ccccc2)n1-c1ccccc1	-4	8	-2	-2	0	·	·	·
COC(=O)C1=C(c2cccc(C#N)c2)C[C@@H]2CC[C@H]1N2C(=O)N1CCC(C)CC1	1	-6	4	-1	-5	·	·	·
COC(=O)c1cn(C(=O)c2cccc3ccccc23)c2ccccc12	-15	-15	-1	5	0	·	·	·
O=C(Cc1ccccc1)N1CCN(Cc2cccnc2)CC1	4	1	17	2	8	·	·	·
NC(=O)c1ccc(N=Cc2c(O)n(Cc3ccco3)c(=O)[nH]c2=O)cc1	-2	-3	-4	13	21*	·	13	26*
COc1cccc(C(=O)N2CCC3(CC2)OCCO3)c1	4	-1	-3	-3	6	·	·	·
CN(C)c1ccc2c(c1)N=C(c1ccco1)OP2(=S)N1CCOCC1 (stereo not given)	13	-4	16	26*	3	·	·	·	PRMT1 inh conf=50*
CC1=C(C)CC2(C(=O)NC(=S)NC2=O)C(C)C1 (stereo not given)	-4	-3	0	-8	-1	·	·	·
CC(C)OC(=O)c1c(N)n(Cc2ccco2)c2nc3ccccc3nc12	3	-3	-1	7	0	·	·	·
COC(=O)C1C(O)CC2CCC1N2C (stereo not given)	-6	-2	7	1	4	·	·	·
Cc1ccc(-n2c(C)cc(/C=C3/C(=O)NC(=O)N(Cc4ccco4)C3=O)c2C)cc1	-9	-8	-5	17	1	·	·	·
N#CCCn1cc(C(=O)Nc2ccccc2Br)c(-c2ccc([N+](=O)[O-])cc2)n1	-1	-12	-8	1	-3	·	·	·
NC(=O)CSP(=O)(c1ccccc1)c1ccccc1	3	-1	2	38*	4	·	·	·	PRMT1 inh conf=65*
CC[C@]12CCN(CC3(O)CC3)C(Cc3ccc(O)cc31)C2(C)C	2	·	0	-1	1	·	·	·
SMILES	SIAE inh	HTRA1 inh	ABHD4 inh	PRMT1 FP inh	TCR-CD3 inh	HTRA1 inh conf	BSA TAMRA ctr	TCR-CD3 conf	others
CN(C)C1C(=O)C(C(N)=O)=C(O)C2(O)C(=O)C3=C(O)c4c(O)cccc4C(C)(O)C3C(O)C12 (stereo not given)	12	56*	67*	49*	25*	8	-1	7	mABHD4 conf=18
CCOC(=O)C1SC2(C(F)F)CC1(O)c1c(c(OC)c3occc3c1OC)O2 (stereo not given)	3	-1	-4	29*	10	·	·	·	PRMT1 inh conf=15
C/C(=N\NC(=O)c1ccccc1O)c1c(O)n(Cc2ccccc2)c(=O)[nH]c1=O	4	23	25	3	34*	·	-15	37*
CCN(CC)c1ccc(N=Cc2c(O)n(Cc3ccco3)c(=O)[nH]c2=O)cc1	17	42*	45*	21	10	0	·	·	mABHD4 conf=2
COc1ccc(OC)c(N2C(=O)NC(=O)/C(=C/c3ccc([N+](=O)[O-])s3)C2=O)c1	0	48*	-40	28*	-25	43*	·	·	PRMT1 inh conf=58*
O=C(N/N=C/c1c(O)n(Cc2ccccc2)c(=O)[nH]c1=O)c1ccncc1	4	·	24	-2	26*	·	-11	9
COC(=O)C1=C(c2ccc(F)cc2F)C[C@@H]2CC[C@H]1N2C(=O)NCc1ccco1	6	-1	5	2	-3	·	·	·
CC[N+](C)(CC)CCCOC(=O)C(O)(c1ccccc1)C1CCCCC1 (stereo not given)	3	-2	2	-5	-5	·	·	·
NC(N)=N/N=C/c1ccc(N(c2ccccc2)c2ccccc2)cc1	22*	46*	42*	0	-4	60*	·	·	mABHD4 conf=71*;SIAE confirm=36*
Cc1ccc2c(c1)N(C(C)C(=O)N1CCC3(CC1)OCCO3)C(=O)CO2 (stereo not given)	-1	0	2	3	1	·	·	·
CC(=O)Nc1ccc(C=C2C(=O)NC(=O)NC2=O)cc1	-1	-1	9	7	51*	·	-3	-4
COc1ccc(-n2c(/C=C/c3ccc(O)c(O)c3)nc3ccccc3c2=O)cc1	12	66*	21	-4	10	63*	·	·
C[n+]1c2ccccc2nc2ccc(NCCO)cc21	60*	86*	97*	11	196*	86*	177*	139*	mABHD4 conf=63*;SIAE confirm=68*
C/C(=N\NC(=O)c1ccncc1)c1c(O)n(Cc2ccccc2)c(=O)[nH]c1=O	0	5	8	0	19*	·	-7	11
NC(Cc1ccc(Cl)cc1)c1csc(Nc2ncccn2)n1 (stereo not given)	-2	·	2	1	-1	·	·	·

Bioassay records as filed in PubChem BioAssay.
